The values below come from article PMC5472421 (Drug Design, Development and Therapy, 2017).

The format of data set [1] is in vivo, rat. The settings on record: 4 h after oral DFP-11207 53.4 mg/kg. A digest of the protocol:
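AZ521 xenograft-bearing nude rats received 53.4 mg/kg (75 μmol/kg) test compound orally and were killed at 1, 2, 4, 8 and 12 h. Serum, small intestine and tumour were taken. Tissues were homogenised in 10 mM potassium phosphate-buffered saline (pH 7.2) and spun at 9,000× g for 30 min. Supernatants were extracted with 4 volumes of ethyl acetate, dried at 40°C, redissolved, and assayed for CTA and 5-FU by HPLC.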

The target in data set [2] is T1, orotate phosphoribosyltransferase (OPRT) (Homo sapiens, UniProt P11172).
T1 sequence (P11172 1-480): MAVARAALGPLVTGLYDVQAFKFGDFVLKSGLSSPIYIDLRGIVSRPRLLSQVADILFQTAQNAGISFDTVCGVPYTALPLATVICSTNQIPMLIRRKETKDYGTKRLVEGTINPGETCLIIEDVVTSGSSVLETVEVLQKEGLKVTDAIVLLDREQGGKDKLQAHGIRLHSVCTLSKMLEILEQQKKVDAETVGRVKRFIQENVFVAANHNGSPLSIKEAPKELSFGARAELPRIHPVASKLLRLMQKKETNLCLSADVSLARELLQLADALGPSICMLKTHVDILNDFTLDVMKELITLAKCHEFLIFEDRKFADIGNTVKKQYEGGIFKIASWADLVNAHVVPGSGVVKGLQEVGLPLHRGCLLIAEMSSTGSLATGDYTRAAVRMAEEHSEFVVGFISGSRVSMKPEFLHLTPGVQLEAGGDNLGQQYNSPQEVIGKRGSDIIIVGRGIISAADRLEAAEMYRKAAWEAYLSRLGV
The settings on record: cited from earlier work.

Another data set has as its system CoLo320DM cells. The format is cell-based, human. The note with it: 1-100 µM, 1 µM [6-3H] 5-FU, 37°C, 45 min. Put shortly: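 CoLo320DM cells in RPMI-1640 were incubated at 37°C for 45 min with 1 μM [6-3H]5-FU (37 kBq), alone or with 1–100 μM test compound or CTA. Acid was added and the mixture centrifuged. The neutralised acid-soluble fraction was run on silica TLC and the FUMP spot counted. RNA-incorporated label in the precipitate was extracted by the Schneider method. Results are means of duplicate assays.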

A short description of data set [3]: Conversion of EM-FU to 5-FU by human liver microsomes. The format is in vitro ADME. The note with it: 1 mM, 60 min. Put shortly: (§1)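 EM-FU (1 mM) was incubated for 60 min with liver microsomes (0.85 mg protein) from each species, with tegafur as positive control. 5-FU formed was quantified by HPLC. Assays were run in triplicate and reported as mean ± SD.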
For orientation: Microsomes from liver hold many membrane-bound enzymes, among them those of drug oxidation.

Data set [4] in a line: Conversion of EM-FU to 5-FU by rat liver microsomes. The format is in vitro ADME. The settings on record: 1 mM, 60 min. Put shortly: as §1
A short description of data set [5]: Conversion of EM-FU to 5-FU by dog liver microsomes. The format is in vitro ADME. The note with it: 1 mM, 60 min. Put shortly:
as §1

The nature of data set [6]: Conversion of EM-FU to 5-FU by monkey liver microsomes. The note with it: 1 mM, 60 min. The format is in vitro ADME. Put shortly: as §1
The format of data set [7] is in vitro ADME. The settings on record: rat serum, liver and small intestine homogenates. Put shortly:
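Test compound (1 mM) was incubated at 37°C with rat serum or 20% (w/v) liver or small-intestine homogenates for 10, 20, 30 and 60 min. Reactions were stopped with 10% TCA and spun at 3,000× g for 10 min. Supernatants were neutralised with 2 M KOH, and EM-FU, CDHP, CTA and 5-FU were measured by HPLC. Results are means of duplicate assays.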

For data set [8], the system named is CYP1A2, CYP2A6, CYP2E1, CYP3A4. The format is in vitro ADME. The settings on record: 100 µM inhibitor; EM-FU 1 mM; human liver microsomes.

Regarding `O=c1[nH]cc(F)c(=O)[nH]1` [5-FU, 5-Fluorouracil], in [1], the “5-FU level in small intestine compared with CTA” value was “almost equal level”; the “5-FU levels in blood and tumor compared with CTA” value is reported as “much higher than CTA”.
In the case of `O=C(O)c1cc(O)nc(O)c1` [CTA, citrazinic acid], in data set [2], the “Inhibition of OPRT activity (5-FU phosphorylation) in cell-free tumor extract” value was “strongly inhibit”. In the data set on CoLo320DM cells, the “Inhibition of incorporation of 5-FU into RNA” value is on record as “did not inhibit” and the “Inhibition of intracellular phosphorylation of 5-FU” value is reported as “did not inhibit”.
On to `CCOCn1cc(F)c(=O)[nH]c1=O` [EM-FU, 1-ethoxymethyl-5-fluorouracil], for which the “Conversion rate of EM-FU to 5-FU” value in data set [3] is 30 to 60 pmol/min/mg; in data set [4], 30 to 60 pmol/min/mg; in data set [5] it was “lowest conversion rate”; in [6] it was 30 to 60 pmol/min/mg. In addition, in data set [7], the “Production of 5-FU from EM-FU by this enzymatic reaction” value is recorded as “not produced”.
Consider `O=c1ccc2ccccc2o1` [coumarin], for which the “Inhibition of the conversion of EM-FU to 5-FU” value (from here on “Inhibition … to 5-FU”) in [8] is “strongly inhibited”.
`O=[N+]([O-])c1ccc(O)cc1` [p-nitrophenol]: the “Inhibition … to 5-FU” value in data set [8] is listed as “strongly inhibited”.
Take `O=c1cc(-c2ccccc2)oc2c1ccc1ccccc12` [α-naphthoflavone]: the “Inhibition … to 5-FU” value in data set [8] was “strongly inhibited”.
Take toleandomycin: the “Inhibition … to 5-FU” value in data set [8] is listed as “strongly inhibited”.
